In paper PMC6331221 (Biomaterials, 2018):

Experiments:
[1] = tested on: A2780 ovarian cancer cell line; assay: MTT cytotoxicity assay in A2780 cells; type: cell-based, human; conditions: 72 h
Procedure, shortened: (§1)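 Cells grown in RPMI1640 with 10% FBS and 1% penicillin-streptomycin, seeded at 3000 cells/well 24 h before treatment, then exposed to free or micelle-incorporated drug serially diluted in full medium for 72 h. MTT added for 4 h at 37°C, formazan dissolved in DMSO, absorbance read at 562 nm. Survival relative to untreated wells; six wells, mean ± standard deviation; IC50 from fitted curves.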

[2] = tested on: A2780/CisR (cisplatin resistant) ovarian cancer cell line; assay: MTT cytotoxicity and combination index in A2780/CisR cells; type: cell-based, human; conditions: 72 h
Procedure, shortened: as §1

[3] = tested on: A2780/CisR ovarian cancer xenograft; assay: Anti-tumor efficacy in A2780/CisR ovarian cancer xenograft model; type: in vivo, mice; conditions: q4d x 4, 20 mg/kg PTX and/or 20 mg/kg CP, cisplatin 3 mg/kg
[4] = tested on: LCC-6-MDR orthotopic tumor; assay: Anti-tumor efficacy in orthotopic LCC-6-MDR breast cancer model; type: in vivo, mice; conditions: q4d x 4; 60 mg/kg PTX and/or 4.5 mg/kg C6CP, cisplatin 3 mg/kg

Q: How did the IC50 [1] turn out when `N.N.[Cl][Pt][Cl]` [cisplatin] was run?
A: 1.141 µg/mL

Q: What about the IC50 [2] of the same compound?
A: 10.88 µg/mL

Q: What about the “effect on tumor growth” value [3] of the same compound?
A: small but significant effect by delaying the tumor growth

Q: What about the median lifespan ([3]; untreated 10.5 days) of the same compound?
A: 14.5 days

Q: And the “antitumor effect” value [4]?
A: considerable antitumor effect
